Data taken from ChEMBL document CHEMBL1152647, “Hybrid pharmacophore design and synthesis of isatin-benzothiazole analogs for their anti-breast cancer activity” (Bioorg Med Chem, 2009).
Active and inactive are the calls of the source. No cut-off for these calls is given here.

What was measured:
[1] = Cytotoxicity against human 184B5 cells after 48 hrs by SRB assay; assay type: cell-based
Summary of the method: (§1)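 Cancer lines grown in RPMI 1640 with 10% FBS and 2 mM L-glutamine; 184B5 and MCF10A grown in supplemented mammary epithelial basal medium. 5000–10,000 cells/well seeded, 24 h at 37 °C and 5% CO₂. Seven serially diluted concentrations added, final DMSO ≤0.1%, 48 h exposure. Fixed with 10% TCA (final) at 4 °C, stained with 0.4% SRB, solubilized in 10 mM Tris, A515–564. Growth % = (Ti−Tz)/(C−Tz)×100; GI50 from sigmoidal variable-slope fit; triplicates, ≥2 independent experiments.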

[2] = system: MDA-MB-468; assay: Cytotoxicity against human MDA-MB-468 cells after 48 hrs by SRB assay; assay type: functional; settings: MDA-MB-468, 48 h; summary of the method: as §1
[3] = Cytotoxicity against human MCF10A cells after 48 hrs by SRB assay; assay type: cell-based, MCF-10A; summary of the method: as §1
[4] = system: MDA-MB-231; assay: Cytotoxicity against human MDA-MB-231 cells after 48 hrs by SRB assay; assay type: functional; settings: MDA-MB-231, 48 h; summary of the method: as §1
[5] = system: MCF7; assay: Cytotoxicity against human MCF7 cells after 48 hrs by SRB assay; assay type: functional; settings: MCF7, 48 h; summary of the method: as §1
[6] = system: MCF7; assay: Cell cycle arrest in human MCF7 cells assessed as accumulation at S phase at 20 uM after 24 hrs by flow cytometry (Rvb=17%); assay type: functional
Summary of the method: (§2)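 MCF7 or MCF10A cells treated with compound at 20 or 40 µM for 24 h, with DMSO-treated negative control. 2.0 × 10⁶ cells pelleted and fixed in ice-cold 70% ethanol (30 min to overnight, −20 °C), then washed in PBS. Stained 30 min at 37 °C with 100 µg/mL PI, 100 µg/mL RNase A, 0.3% NP-40 and 0.1% sodium citrate. DNA content read by flow cytometry; G0/G1, S and G2/M fractions taken from DNA histograms.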

[7] = system: MDA-MB-231; assay: Selectivity ratio of GI50 for human MCF10A cells to GI50 for human MDA-MB-231 cells
Summary of the method: (§3)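 Ratio of non-cancer to cancer GI50, each from 48 h SRB growth assays (seven concentrations, sigmoidal variable-slope fit, triplicates in ≥2 independent experiments).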

[8] = system: MCF-10A; assay: Cell cycle arrest in human MCF10A cells assessed as accumulation at G2/M phase at 20 uM after 24 hrs by flow cytometry; assay type: functional, cell-based; summary of the method: as §2
[9] = system: MDA-MB-468; assay: Selectivity ratio of GI50 for human 184B5 cells to GI50 for human MDA-MB-468 cells; summary of the method: as §3
[10] = system: MCF-10A; assay: Cell cycle arrest in human MCF10A cells assessed as accumulation at S phase at 20 uM after 24 hrs by flow cytometry; assay type: functional, cell-based; summary of the method: as §2
[11] = system: MCF7; assay: Cell cycle arrest in human MCF7 cells assessed as accumulation at G2/M phase at 20 uM after 24 hrs by flow cytometry (Rvb=12%); assay type: functional; summary of the method: as §2
[12] = system: MCF7; assay: Cell cycle arrest in human MCF7 cells assessed as accumulation at G2/M phase at 40 uM after 24 hrs by flow cytometry; assay type: functional, cell-based; summary of the method: as §2

| Compound | GI50 at 48 h [1] [µM] | GI50 [2] [µM] | GI50 at 48 h [3] [µM] | GI50 [4] [µM] | GI50 [5] [µM] | Activity [6] | RatioGI50 [7] | Activity [8] | RatioGI50 [9] | Activity [10] | Activity [11] | Activity [12] |
| --- | --- | --- | --- | --- | --- | --- | --- | --- | --- | --- | --- | --- |
| Cc1ccc2nc(/N=C3\C(=O)N(CN(c4ccccc4)c4ccccc4)c4cccc(Cl)c43)sc2c1 | 67.8 | 85 | 70 | 54 | 24.3 | – | – | – | – | – | – | – |
| O=C1C(=O)N(CN2CCCCC2)c2ccccc21 | 68 | 24.1 | 41.8 | 38 | 41.2 | – | – | – | – | – | – | – |
| O=C1C(=O)N(CN(c2ccccc2)c2ccccc2)c2ccccc21 | 33.7 | 21.5 | 73 | 24.8 | 23.7 | – | – | – | – | – | – | – |
| Cc1ccc2nc(/N=C3\C(=O)N(CN(C)C)c4cccc(Cl)c43)sc2c1 | 5.77 | 28.1 | 7.02 | 10.9 | 20.7 | – | – | – | – | – | – | – |
| Cc1ccc2nc(/N=C3\C(=O)N(CN4CCCCC4)c4ccccc43)sc2c1 | 34.9 | 65.6 | 38.9 | 34.5 | 37.8 | – | – | – | – | – | – | – |
| CCN(CC)CN1C(=O)C(=O)c2c(Br)cccc21 | 172 | 11.7 | 113 | 20.2 | 20.2 | 8% | 5.6 | inactive | 14.7 | inactive | 38% | – |
| O=C1C(=O)N(CN2CCOCC2)c2cccc(Cl)c21 | 79.8 | 61.5 | 78.5 | 61.5 | 29.2 | – | – | – | – | – | – | – |
| Cc1ccc2nc(/N=C3\C(=O)N(CN(C)C)c4ccccc43)sc2c1 | 15.6 | 35.5 | 13.4 | 19.2 | 29.2 | – | – | – | – | – | – | – |
| CN(C)CN1C(=O)C(=O)c2c(Br)cccc21 | 77.9 | 49 | 67.8 | 93.7 | 57.6 | – | – | – | – | – | – | – |
| CCN(CC)CN1C(=O)/C(=N\c2nc3ccc(C)cc3s2)c2ccccc21 | 27.5 | 63.5 | 20.4 | 32.7 | 74.8 | – | – | – | – | – | – | – |
| Cc1ccc2nc(/N=C3\C(=O)N(CN4CCOCC4)c4cccc(Cl)c43)sc2c1 | 63.5 | 24 | 62.3 | 37.1 | 21.5 | – | – | – | – | – | – | – |
| Cc1ccc2nc(/N=C3\C(=O)N(CN4CCOCC4)c4cccc(Br)c43)sc2c1 | 29.9 | 24.8 | 33.2 | 94.6 | 12 | – | – | – | – | – | – | – |
| O=C1C(=O)N(CN2CCOCC2)c2ccccc21 | 78.7 | 28.2 | 72.1 | 57.6 | 52.3 | – | – | – | – | – | – | – |
| Cc1ccc2nc(/N=C3\C(=O)N(CN(C)C)c4cccc(Br)c43)sc2c1 | 74.8 | 27.4 | 21.8 | 49 | 17.9 | – | – | – | – | – | – | – |
| Cc1ccc2nc(/N=C3\C(=O)N(CN4CCCCC4)c4cccc(Cl)c43)sc2c1 | 82.3 | 19.8 | 30.2 | 55.8 | 30.9 | – | – | – | – | – | – | – |
| CCN(CC)CN1C(=O)/C(=N\c2nc3ccc(C)cc3s2)c2c(Cl)cccc21 | 87.8 | 27.3 | 43.9 | 20.4 | 19.2 | – | – | – | – | – | – | – |

| Compound | GI50 at 48 h [1] [µM] | GI50 [2] [µM] | GI50 at 48 h [3] [µM] | GI50 [4] [µM] | GI50 [5] [µM] | Activity [6] | RatioGI50 [7] | Activity [8] | RatioGI50 [9] | Activity [10] | Activity [11] | Activity [12] |
| --- | --- | --- | --- | --- | --- | --- | --- | --- | --- | --- | --- | --- |
| Cc1ccc2nc(/N=C3\C(=O)N(CN(c4ccccc4)c4ccccc4)c4ccccc43)sc2c1 | 27.2 | 17.7 | 34 | 34.1 | 39.1 | – | – | – | – | – | – | – |
| O=C1C(=O)N(CN(c2ccccc2)c2ccccc2)c2cccc(Br)c21 | 98.5 | 63.2 | 85.8 | 51.1 | 110 | – | – | – | – | – | – | – |
| Cc1ccc2nc(/N=C3\C(=O)N(CN4CCCCC4)c4cccc(Br)c43)sc2c1 | 85.2 | 24 | 18.4 | 38.2 | 39.1 | – | – | – | – | – | – | – |
| O=C1C(=O)N(CN(c2ccccc2)c2ccccc2)c2cccc(Cl)c21 | 96.8 | 14.3 | 77.2 | 31.4 | 29.7 | – | – | – | – | – | – | – |
| CCN(CC)CCCC(C)Nc1ccnc2cc(Cl)ccc12 (stereo not drawn) [CHLOROQUINE] | 76.1 | – | 81.3 | – | – | – | – | – | – | – | – | – |
| O=C1C(=O)N(CN2CCOCC2)c2cccc(Br)c21 | 79.5 | 54 | 82.3 | 29.7 | 65.6 | – | – | – | – | – | – | – |
| O=C1C(=O)N(CN2CCCCC2)c2cccc(Cl)c21 | 93.7 | 82.8 | 70.7 | 26.5 | 51.2 | – | – | – | – | – | – | – |
| CCN(CC)CN1C(=O)C(=O)c2ccccc21 | 41.7 | 35.9 | 73.6 | 60.6 | 44.1 | – | – | – | – | – | – | – |
| CN(C)CN1C(=O)C(=O)c2c(Cl)cccc21 | 130 | 107 | 82.3 | 138 | 87.8 | – | – | – | – | – | – | – |
| CCN(CC)CN1C(=O)/C(=N\c2nc3ccc(C)cc3s2)c2c(Br)cccc21 | 34.3 | 43.1 | 16.1 | 28.7 | 30.2 | – | – | – | – | – | – | – |
| Cc1ccc2nc(/N=C3\C(=O)N(CN4CCOCC4)c4ccccc43)sc2c1 | 30.6 | 17.6 | 38.5 | 19.8 | 14.6 | inactive | – | inactive | – | inactive | inactive | Active |
| Cc1ccc2nc(/N=C3\C(=O)N(CN(c4ccccc4)c4ccccc4)c4cccc(Br)c43)sc2c1 | 70.2 | 82.3 | 67.9 | 75.1 | 30.2 | – | – | – | – | – | – | – |
| O=C1C(=O)N(CN2CCCCC2)c2cccc(Br)c21 | 85.2 | 35.3 | 66.9 | 30.2 | 31.4 | – | – | – | – | – | – | – |
| CN(C)CN1C(=O)C(=O)c2ccccc21 | 73.7 | 50.1 | 150 | 65.6 | 40.5 | – | – | – | – | – | – | – |
| CCN(CC)CN1C(=O)C(=O)c2c(Cl)cccc21 | 22.5 | 28.3 | 35 | 44.5 | 34 | – | – | – | – | – | – | – |
